TRPN1 ag: activates the zebrafish TRPN1 channel; HEK293 zebrafish TRPN1-YFP, Fluo-8 calcium fluorescence; 100% = response to 87 µM carbachol; activation, % at 3 µM; 220,000 tested, 0.18% active; AID 1424;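 active means activation above its plate's cutoff, the mean activation of test wells on that plate plus 3 SD, cut at about 19% in these data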;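 further: 0% = DMSO alone and 100% = 87 µM carbachol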
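Assay system: Zebrafish TRPN1-YFP in HEK293 cells | Incubation: Dye loading 1 h at 37 °C, then 30 min room temperature | Measured by: Kinetic Fluo-8 fluorescence, ex 470-495, em 515-575 nm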
TRPML3 agonist: activates the human TRPML3 channel | HEK293 TRPML3-YFP, Fluo-8 calcium fluorescence; 100% = the carbachol control signal | activation, % at 3 µM | 220,000 tested, 0.29% active | AID 1448;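 active means activation above its plate's cutoff, the mean activation of the plate's test wells plus 3 SD, cut at about 12% in these data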;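 further: 0% = DMSO only wells and 100% = carbachol wells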
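Test system: HEK293 cells stably carrying human TRPML3-YFP; Doses: single dose, 3 µM final nominal compound, 0.3% DMSO final; Schedule: dye loading 1 h 37 °C then 30 min ambient, 125 s read; Technique: Fluo-8 calcium fluorescence; Benchmarks: high control carbachol 87 µM, low control DMSO.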
CHO parental Ca: counter-screen for OX1R antagonists: effect in parental CHO cells | parental CHO-K1, ATP-induced calcium, Fluo-8 fluorescence | inhibition, % at 5.6 µM | 330,000 tested, 0.63% active;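 active means inhibition above that plate's mean sample inhibition plus 3 SD, cut at about 26% in these data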;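 further: 0% = ATP-challenged DMSO wells and 100% = DMSO wells without ATP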
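Measured by: calcium-sensitive Fluo-8 fluorescence / Test system: CHO parental line / Controls: ATP-challenged DMSO wells low, unchallenged DMSO wells high / Measure: % inhibition / Compound: single nominal dose of 5.6 µM per compound / Replicates: single well per compound, no replicates / Reagent: ATP as calcium-mobilizing challenge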
GPR7 antag: antagonists of human GPR7 (neuropeptides B/W receptor 1); P48145; inhibition, % at 4.4 µM; 290,000 tested, 1.1% active; GPR7-expressing cells, fluorescence antagonist assay; in the data active means inhibition above about 16%, passing the limit was not always enough;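 further: cells stimulated with the agonist NPW; 0% = agonist with vehicle and 100% = vehicle without agonist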
OX1R antag-1: blocks the human orexin 1 receptor | O43613 | inhibition, % at 5 µM | 330,000 tested, 0.43% active | CHO/OX1R cells, Fluo-8 calcium fluorescence, orexin A;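 active means inhibition above its plate's threshold, mean inhibition of all tested compounds on the plate plus 3 SD, cut at about 37% in these data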;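 further: 0% = orexin A challenge wells and 100% = SB-334867-A antagonist wells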
Target sequence (O43613 whole entry, looked up): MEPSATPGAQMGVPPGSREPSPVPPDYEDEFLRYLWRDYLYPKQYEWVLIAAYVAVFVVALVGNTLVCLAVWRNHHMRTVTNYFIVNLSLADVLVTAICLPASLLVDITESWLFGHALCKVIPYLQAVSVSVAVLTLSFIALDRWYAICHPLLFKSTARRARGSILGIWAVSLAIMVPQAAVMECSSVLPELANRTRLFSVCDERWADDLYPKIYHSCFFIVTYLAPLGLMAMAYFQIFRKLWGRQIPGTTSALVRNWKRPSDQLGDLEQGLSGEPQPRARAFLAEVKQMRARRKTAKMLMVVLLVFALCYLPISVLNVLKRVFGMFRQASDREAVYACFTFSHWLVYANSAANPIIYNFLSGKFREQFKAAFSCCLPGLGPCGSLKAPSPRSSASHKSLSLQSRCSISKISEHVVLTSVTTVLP
OX1R antag-2: antagonists of human orexin 1 receptor (OX1R) | 330,000 tested, 1.8% active | inhibition, % at 6.6 µM | OX1R-expressing cells, FRET antagonist read-out | AID 485270; in the data active means inhibition mostly above about 38%, no sharp cut-off; inactive means mostly below about 40%;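 further: 0% = agonist challenge alone and 100% = reference antagonist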
Numbers without * were called inactive; · = no result shown. The list is not random: actives were taken first. Their share in the collection is about 3.2%.

SMILES	TRPN1 ag	TRPML3 agonist	CHO parental Ca	GPR7 antag	OX1R antag-1	OX1R antag-2
O=C1Nc2ccc3sc4ccccc4c3c2C1=O	-1.6	-0.5	-7.9	8.0	0.2	64.9*
O=S(=O)(c1cccs1)N1CCN(CC(O)COc2cc(Cl)ccc2Cl)CC1 (centres undefined)	9.8	3.0	69.4*	-1.2	74.2*	74.7*
Cc1cc(O)c(N)c(C)c1Cl	0.7	0.4	-13.7	-5.3	-21.6	53.5*
Cc1ccc(-c2noc(CN(C(=O)Cc3ccccc3)C(C)C)n2)cc1	-1.0	0.0	-10.6	-3.1	-6.3	52.2*
Cc1occc(=O)c1OC(=O)Nc1ccc(Cl)c(Cl)c1	4.2	4.3	70.4*	12.8	35.9	14.2
Cc1ccc(C)c(S(=O)(=O)N2CCCCC2CCNC(=O)C(=O)NCCc2ccco2)c1 (centres undefined)	·	·	-29.2	·	-2.3	54.7*
Cc1c(CCOC(=O)c2ccccc2)sc[n+]1CC(=O)c1ccc(Br)cc1	·	·	-6.7	19.9*	-16.7	12.5
Cc1noc(C)c1S(=O)(=O)N1CCCC(C(=O)NCc2ccccc2Cl)C1 (centres undefined)	·	·	-13.7	17.4	-12.9	6.9
CCN(C(=O)COC(=O)c1n[nH]c2ccccc12)c1ccccc1	·	·	-8.6	·	2.2	-4.0
O=C(NCC1CCCO1)c1cccc(Oc2ccc([N+](=O)[O-])cc2)c1 (centres undefined)	·	·	12.1	11.7	0.5	10.6
Cc1ccccc1C(=O)c1cccn1CC(=O)NC1CCCC(C)C1C (centres undefined)	·	·	4.1	-4.6	28.3	39.5*
Cc1ccc(-c2cc3c(nn2)-c2ccccc2C3=O)cc1	0.3	0.4	-17.5	-2.6	-31.5	43.7*
O=C(N/N=C/c1ccc2ncccc2c1)c1cc(-c2cccs2)nc2ccccc12	-0.8	0.2	-18.1	2.6	18.6	61.5*
NC(=O)c1ccc(NC(=O)CNC(=O)c2sc3ccccc3c2Cl)cc1	·	·	3.9	·	-4.8	6.3
CC1CCN(C(=O)COC(=O)c2ccc([N+](=O)[O-])o2)CC1	·	·	-3.0	·	-4.7	41.7*
COc1ccc(CCN2CC(C(=O)NC3CCOCC3)CCC2=O)cc1 (centres undefined)	·	·	-5.5	-14.4	-10.9	0.6
CCc1ccc(-c2cc(C)no2)cc1S(=O)(=O)NCCc1ccccc1	·	·	-20.5	7.0	18.1	11.0
O=C1CCc2cc(S(=O)(=O)NC3CCCCC3)ccc2N1	·	·	-7.2	·	-11.8	8.1
COC(CNC(=O)c1ccc2nc3ccccc3c(=O)n2c1)OC	·	·	-8.9	0.8	-14.2	38.4*
N#Cc1cc(C(=O)c2cc(F)ccc2O)cn(-c2nccs2)c1=O	28.3*	22.5*	36.9*	-6.9	28.0	-0.5
O=C(Nc1ccnc(=O)[nH]1)c1sc2ccccc2c1Cl	1.1	0.8	-6.3	-1.6	-8.8	6.5
O=C(CC1S/C(=N/N=C2CCCCCC2)NC1=O)Nc1ccccc1C(F)(F)F (centres undefined)	·	·	-13.3	-16.4	-9.6	8.7
CCOc1ccc(C(=O)Nc2ccc3c(c2)OCCO3)cc1	·	·	2.0	-4.3	-5.0	7.4
CC(C)COc1ccc(S(=O)(=O)NNC(=O)c2cc3ccccc3o2)cc1	-1.0	0.1	43.0*	-5.2	25.6	29.3
COc1nc(-c2ccccc2)nc(C)c1CC(=O)O	1.8	1.0	-13.1	-8.2	3.4	23.7
SMILES	TRPN1 ag	TRPML3 agonist	CHO parental Ca	GPR7 antag	OX1R antag-1	OX1R antag-2
CN(CC(=O)Nc1ccccc1Br)C(=O)C1CCN(C(=O)c2ccc(Cl)cc2)CC1	·	·	-3.0	-11.7	-19.8	6.8
c1ccc(N(c2ccccc2)c2nc(-n3ccnc3)nc(-n3ccnc3)n2)cc1	2.5	1.7	41.6*	13.0	82.2*	42.2
O=C(NCCCN1CCN(CCCNC(=O)c2cc([N+](=O)[O-])ccc2Cl)CC1)c1cc([N+](=O)[O-])ccc1Cl	1.1	0.7	1.4	-18.4	3.2	71.9*
COc1cccc(OC)c1C(=O)Nc1sc2c(c1C#N)CCC2	·	·	-6.2	-1.2	-11.4	54.8*
COc1ccc(-n2nc3cc(N)c(Br)cc3n2)cc1	·	·	-5.6	-17.5	-16.0	43.3*
COc1cc(/C=C2\SC(=S)N(NC(=O)c3ccccc3O)C2=O)ccc1O	·	·	35.3*	34.7	20.6	24.7
COc1cc(NC(=O)CSCC(=O)Nc2cc(OC)cc(OC)c2)cc(OC)c1	-0.5	0.2	-6.8	-2.7	1.1	63.1*
CC(=O)Nc1ccc(NC(=O)COC(=O)c2ccc([N+](=O)[O-])o2)cc1	·	·	-7.4	·	-9.9	36.6*
CSCCC(NC(=O)c1cccc([N+](=O)[O-])c1)C(=O)O (centres undefined)	0.2	0.8	-9.4	-2.1	-9.1	43.3
NS(=O)(=O)c1cccc(NC(=O)COC(=O)CCc2ccccc2)c1	·	·	-2.2	3.2	-15.6	17.4
CN(C1CCCCC1)S(=O)(=O)c1ccc(NC(=O)Cn2nc(-c3ccc(F)cc3)ccc2=O)cc1	2.3	1.0	-12.3	-0.2	-14.6	37.1
COc1ccc(CN(C(=O)CSc2nnc(-c3ccc(F)cc3)o2)c2ccc(F)cc2)cc1	0.8	0.8	-6.3	-7.4	-8.6	22.8
CC(=O)c1c(COC(=O)c2ccco2)nc2ccccc2[n+]1[O-]	·	·	-16.5	·	-23.5	39.6
O=C(Nc1ccc(N2CCOCC2)c(Cl)c1)c1ccc([N+](=O)[O-])o1	-0.5	0.3	·	-0.6	·	·
COc1ccc(-n2ccnc(SCC(=O)NC3CCCC3)c2=O)cc1	·	·	-6.0	-1.3	-7.5	44.6*
COCCOc1ccc(C(F)(F)F)cc1NC(=O)c1ccc(C)cc1	-0.6	0.9	38.6*	-11.5	-15.9	12.0
Cc1ccccc1NC(=S)N(Cc1ccccc1)Cc1cccnc1	-0.9	1.0	-26.0	-7.7	-60.4	11.2
O=C(CSc1ccc(-c2ccccc2)nn1)N1CCOCC1	1.1	0.7	-13.7	-14.2	-3.5	48.6*
COc1cc(OC)c(OC)cc1/C=N/NC(=O)c1cc(-c2cccn2C)n[nH]1	0.7	0.6	-14.0	-12.2	-0.3	58.7*
COC(=O)[C@]1(C)N[C@H](c2ccc(-c3ccc(Cl)c(Cl)c3)c(OC)c2)[C@@H]2C(=O)N(C)C(=O)[C@@H]21	·	·	-18.0	·	-22.1	16.4
O=c1c2sc(-c3ccccc3)cc2nc2n1CCC2	0.4	1.4	-10.4	0.9	-15.5	52.0*
O=c1[nH]cc(S(=O)(=O)N2CCCc3ccccc32)c(=O)[nH]1	·	·	4.9	·	3.6	24.1
COc1cccc(-c2ccc3nnc(SCC(=O)N4CCOCC4)n3n2)c1	·	·	-1.5	·	-7.9	51.5*
COc1ccccc1C1OC2=C(Nc3ccc([N+](=O)[O-])cc3N2)C1=O (centres undefined)	2.8	1.9	-9.8	21.6	-14.5	43.5*

Screening results as filed in PubChem BioAssay.
